# ChEMBL document CHEMBL5303300, “EUbOPEN Chemogenomics Library - Multiplex” (2023)
# “And” between values parts separate entries of the source, which are not always exact repeats. Equal entries are not always repeated.
# Test system: U2OS
# Assay: Multiplex assay against U2OS
# Assay type: toxicity, cell-based
# Conditions: human, number of replicates 2
# In short: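 At seeding, live cells were stained with Hoechst33342, BioTracker Green Microtubule Cytoskeleton Dye, MitoTracker Red and Annexin V Alexa Fluor 680. After compound addition they were imaged on a CQ1 microscope at 37°C and 5% CO2, and CellPathfinder machine-learning gating sorted them into Hoechst high-intensity objects or normal cells, with normal cells further split into healthy, pyknosed or fragmented nuclei and pyknosed cells into mitotic or apoptotic. Tubulin, mitochondrial-mass and membrane-permeability phenotypes are given as per cents of cells with healthy nuclei.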
# [1] = 12 h, 1 µM, compound concentration 1 uM
# [2] = 12 h, 10 µM, compound concentration 10 uM
# [3] = 24 h, 1 µM, compound concentration 1 uM
# [4] = 24 h, 10 µM, compound concentration 10 uM
# [5] = 48 h, 1 µM, compound concentration 1 uM
# [6] = 48 h, 10 µM, compound concentration 10 uM
smiles,measurement,setting,value
C[C@H](N)Cn1ccc2cc(F)c(Cl)cc21.O=C(O)/C=C/C(=O)O,Population Apoptotic (%),[1],47% and 66%
same,Population Fragmented Nuclei (%),[1],4% and 8%
same,Population Healthy Nuclei (%),[1],87% and 84%
same,Population Hoechst High Intensity Objects (%),[1],0%
same,Population Membrane Permeable-Phenotype (%),[1],0%
same,Population Mitochondria Different-Phenotype (%),[1],0%
same,Population Mitotic Cells (%),[1],52% and 33%
same,Population Normal (%),[1],99% and 100%
same,Population Pyknosed Nuclei (%),[1],8% and 6%
same,Population Tubulin-Different-Phenotype (%),[1],94% and 44%
same,Population Apoptotic (%),[2],40% and 50%
same,Population Fragmented Nuclei (%),[2],5% and 12%
same,Population Healthy Nuclei (%),[2],88% and 75%
same,Population Hoechst High Intensity Objects (%),[2],0%
same,Population Membrane Permeable-Phenotype (%),[2],1% and 8%
same,Population Mitochondria Different-Phenotype (%),[2],1% and 0%
same,Population Mitotic Cells (%),[2],60% and 50%
same,Population Normal (%),[2],99% and 100%
same,Population Pyknosed Nuclei (%),[2],6% and 12%
same,Population Tubulin-Different-Phenotype (%),[2],62% and 37%
same,Population Apoptotic (%),[3],100% and 62%
same,Population Fragmented Nuclei (%),[3],6% and 1%
same,Population Healthy Nuclei (%),[3],91% and 90%
same,Population Hoechst High Intensity Objects (%),[3],0%
same,Population Membrane Permeable-Phenotype (%),[3],0%
same,Population Mitochondria Different-Phenotype (%),[3],0%
same,Population Normal (%),[3],100% and 99%
same,Population Pyknosed Nuclei (%),[3],2% and 7%
same,Population Tubulin-Different-Phenotype (%),[3],54% and 88%
same,Population Apoptotic (%),[4],42% and 80%
same,Population Fragmented Nuclei (%),[4],3% and 9%
same,Population Healthy Nuclei (%),[4],89% and 78%
same,Population Hoechst High Intensity Objects (%),[4],0%
same,Population Membrane Permeable-Phenotype (%),[4],1% and 3%
same,Population Mitochondria Different-Phenotype (%),[4],1% and 0%
same,Population Mitotic Cells (%),[4],57% and 20%
same,Population Normal (%),[4],99% and 100%
same,Population Pyknosed Nuclei (%),[4],6% and 12%
same,Population Tubulin-Different-Phenotype (%),[4],73% and 31%
same,Population Apoptotic (%),[5],54% and 34%
same,Population Fragmented Nuclei (%),[5],5% and 2%
same,Population Healthy Nuclei (%),[5],83% and 90%
same,Population Hoechst High Intensity Objects (%),[5],0%
same,Population Membrane Permeable-Phenotype (%),[5],0% and 1%
same,Population Mitochondria Different-Phenotype (%),[5],0%
same,Population Mitotic Cells (%),[5],45% and 65%
same,Population Normal (%),[5],100%
same,Population Pyknosed Nuclei (%),[5],11% and 7%
same,Population Tubulin-Different-Phenotype (%),[5],69% and 92%
same,Population Apoptotic (%),[6],50% and 52%
same,Population Fragmented Nuclei (%),[6],10% and 5%
same,Population Healthy Nuclei (%),[6],75% and 89%
same,Population Hoechst High Intensity Objects (%),[6],0%
same,Population Membrane Permeable-Phenotype (%),[6],1%
same,Population Mitochondria Different-Phenotype (%),[6],0%
same,Population Mitotic Cells (%),[6],50% and 47%
same,Population Normal (%),[6],100%
same,Population Pyknosed Nuclei (%),[6],13% and 5%
same,Population Tubulin-Different-Phenotype (%),[6],55% and 81%
N=C(N)NCCC[C@H](NC(=O)COCC(c1ccccc1)c1ccccc1)C(=O)O.O=C(O)C(F)(F)F,Population Apoptotic (%),[1],100% and 45%
same,Population Healthy Nuclei (%),[1],40% and 87%
same,Population Hoechst High Intensity Objects (%),[1],0%
same,Population Membrane Permeable-Phenotype (%),[1],0% and 1%
same,Population Mitochondria Different-Phenotype (%),[1],0%
same,Population Normal (%),[1],100% and 99%
same,Population Pyknosed Nuclei (%),[1],13% and 9%
same,Population Tubulin-Different-Phenotype (%),[1],41% and 86%
same,Population Apoptotic (%),[2],50% and 58%
same,Population Fragmented Nuclei (%),[2],3%
same,Population Healthy Nuclei (%),[2],70% and 88%
same,Population Hoechst High Intensity Objects (%),[2],0%
same,Population Membrane Permeable-Phenotype (%),[2],4% and 1%
same,Population Mitochondria Different-Phenotype (%),[2],4% and 0%
same,Population Mitotic Cells (%),[2],50% and 41%
same,Population Normal (%),[2],100%
same,Population Tubulin-Different-Phenotype (%),[2],71% and 83%
same,Population Apoptotic (%),[3],40% and 51%
same,Population Healthy Nuclei (%),[3],55% and 88%
same,Population Hoechst High Intensity Objects (%),[3],0%
same,Population Membrane Permeable-Phenotype (%),[3],13% and 0%
same,Population Mitochondria Different-Phenotype (%),[3],0%
same,Population Mitotic Cells (%),[3],60% and 48%
same,Population Normal (%),[3],100%
same,Population Pyknosed Nuclei (%),[3],18% and 9%
same,Population Tubulin-Different-Phenotype (%),[3],73% and 87%
same,Population Apoptotic (%),[4],71% and 50%
same,Population Fragmented Nuclei (%),[4],7% and 2%
same,Population Healthy Nuclei (%),[4],73% and 88%
same,Population Hoechst High Intensity Objects (%),[4],0%
same,Population Membrane Permeable-Phenotype (%),[4],3% and 0%
same,Population Mitochondria Different-Phenotype (%),[4],3% and 0%
same,Population Mitotic Cells (%),[4],28% and 50%
same,Population Normal (%),[4],100%
same,Population Pyknosed Nuclei (%),[4],18% and 8%
same,Population Tubulin-Different-Phenotype (%),[4],67% and 85%
same,Population Apoptotic (%),[5],50% and 43%
same,Population Healthy Nuclei (%),[5],63% and 89%
same,Population Hoechst High Intensity Objects (%),[5],0%
same,Population Membrane Permeable-Phenotype (%),[5],11% and 0%
same,Population Mitochondria Different-Phenotype (%),[5],7% and 0%
same,Population Mitotic Cells (%),[5],50% and 56%
same,Population Normal (%),[5],100%
same,Population Pyknosed Nuclei (%),[5],14% and 6%
same,Population Tubulin-Different-Phenotype (%),[5],73% and 85%
same,Population Apoptotic (%),[6],35% and 55%
same,Population Fragmented Nuclei (%),[6],7% and 2%
same,Population Healthy Nuclei (%),[6],70% and 93%
same,Population Hoechst High Intensity Objects (%),[6],0%
same,Population Membrane Permeable-Phenotype (%),[6],2% and 1%
same,Population Mitochondria Different-Phenotype (%),[6],2% and 0%
same,Population Mitotic Cells (%),[6],64% and 44%
same,Population Normal (%),[6],100% and 99%
same,Population Tubulin-Different-Phenotype (%),[6],63% and 95%
Cc1cccc(S(=O)(=O)N(C)[C@H](C)CCN2CCC(C)CC2)c1.Cl,Population Apoptotic (%),[1],72% and 100%
same,Population Fragmented Nuclei (%),[1],5% and 14%
same,Population Healthy Nuclei (%),[1],84% and 82%
same,Population Hoechst High Intensity Objects (%),[1],0%
same,Population Membrane Permeable-Phenotype (%),[1],0%
same,Population Mitochondria Different-Phenotype (%),[1],0%
same,Population Normal (%),[1],100%
same,Population Pyknosed Nuclei (%),[1],10% and 2%
same,Population Apoptotic (%),[2],50%
same,Population Healthy Nuclei (%),[2],53% and 89%
same,Population Hoechst High Intensity Objects (%),[2],0%
same,Population Membrane Permeable-Phenotype (%),[2],0%
same,Population Mitochondria Different-Phenotype (%),[2],0% and 1%
same,Population Mitotic Cells (%),[2],50%
same,Population Normal (%),[2],100%
same,Population Tubulin-Different-Phenotype (%),[2],42% and 46%
same,Population Apoptotic (%),[3],41% and 14%
same,Population Fragmented Nuclei (%),[3],4% and 10%
same,Population Healthy Nuclei (%),[3],83% and 71%
same,Population Hoechst High Intensity Objects (%),[3],0%
same,Population Membrane Permeable-Phenotype (%),[3],1% and 0%
same,Population Mitochondria Different-Phenotype (%),[3],0%
same,Population Mitotic Cells (%),[3],58% and 85%
same,Population Normal (%),[3],100%
same,Population Pyknosed Nuclei (%),[3],11% and 17%
same,Population Apoptotic (%),[4],80% and 54%
same,Population Healthy Nuclei (%),[4],54% and 91%
same,Population Hoechst High Intensity Objects (%),[4],0%
same,Population Membrane Permeable-Phenotype (%),[4],0% and 2%
same,Population Mitochondria Different-Phenotype (%),[4],0% and 1%
same,Population Mitotic Cells (%),[4],20% and 45%
same,Population Normal (%),[4],100%
same,Population Tubulin-Different-Phenotype (%),[4],58% and 56%
same,Population Apoptotic (%),[5],59% and 46%
same,Population Fragmented Nuclei (%),[5],2% and 12%
same,Population Healthy Nuclei (%),[5],89% and 68%
same,Population Hoechst High Intensity Objects (%),[5],0%
same,Population Membrane Permeable-Phenotype (%),[5],2% and 0%
same,Population Mitochondria Different-Phenotype (%),[5],0%
same,Population Mitotic Cells (%),[5],40% and 53%
same,Population Normal (%),[5],100%
same,Population Pyknosed Nuclei (%),[5],8% and 18%
same,Population Tubulin-Different-Phenotype (%),[5],86% and 42%
same,Population Apoptotic (%),[6],30% and 62%
same,Population Healthy Nuclei (%),[6],92% and 51%
same,Population Hoechst High Intensity Objects (%),[6],0%
same,Population Mitochondria Different-Phenotype (%),[6],0%
same,Population Mitotic Cells (%),[6],69% and 37%
same,Population Normal (%),[6],99% and 100%
same,Population Tubulin-Different-Phenotype (%),[6],62% and 46%
CN(C)CCN(Cc1ccc(-c2ccc(CNCCc3ccccc3)cc2)cc1)C(=O)CCC1CCCC1.Cl.Cl,Population Apoptotic (%),[1],77% and 66%
same,Population Fragmented Nuclei (%),[1],17% and 9%
same,Population Healthy Nuclei (%),[1],55% and 78%
same,Population Hoechst High Intensity Objects (%),[1],0%
same,Population Membrane Permeable-Phenotype (%),[1],0% and 6%
same,Population Mitochondria Different-Phenotype (%),[1],36% and 27%
same,Population Mitotic Cells (%),[1],22% and 33%
same,Population Normal (%),[1],100%
same,Population Pyknosed Nuclei (%),[1],26% and 11%
same,Population Tubulin-Different-Phenotype (%),[1],42% and 43%
same,Population Apoptotic (%),[2],100% and 99%
same,Population Fragmented Nuclei (%),[2],7% and 5%
same,Population Healthy Nuclei (%),[2],11% and 13%
same,Population Hoechst High Intensity Objects (%),[2],0% and 2%
same,Population Membrane Permeable-Phenotype (%),[2],100%
same,Population Mitochondria Different-Phenotype (%),[2],100% and 88%
same,Population Mitotic Cells (%),[2],0%
same,Population Normal (%),[2],100% and 97%
same,Population Pyknosed Nuclei (%),[2],80% and 81%
same,Population Tubulin-Different-Phenotype (%),[2],100% and 88%
same,Population Apoptotic (%),[3],78% and 64%
same,Population Fragmented Nuclei (%),[3],10% and 23%
same,Population Healthy Nuclei (%),[3],73% and 44%
same,Population Hoechst High Intensity Objects (%),[3],0%
same,Population Membrane Permeable-Phenotype (%),[3],7% and 5%
same,Population Mitochondria Different-Phenotype (%),[3],39% and 57%
same,Population Mitotic Cells (%),[3],21% and 35%
same,Population Normal (%),[3],100%
same,Population Pyknosed Nuclei (%),[3],16% and 32%
same,Population Tubulin-Different-Phenotype (%),[3],44% and 36%
same,Population Apoptotic (%),[4],100% and 96%
same,Population Healthy Nuclei (%),[4],3% and 6%
same,Population Hoechst High Intensity Objects (%),[4],0% and 3%
same,Population Membrane Permeable-Phenotype (%),[4],100%
same,Population Mitochondria Different-Phenotype (%),[4],100% and 88%
same,Population Mitotic Cells (%),[4],0% and 3%
same,Population Normal (%),[4],100% and 96%
same,Population Pyknosed Nuclei (%),[4],76% and 87%
same,Population Tubulin-Different-Phenotype (%),[4],100% and 88%
same,Population Apoptotic (%),[5],80% and 83%
same,Population Fragmented Nuclei (%),[5],26% and 10%
same,Population Healthy Nuclei (%),[5],34% and 70%
same,Population Hoechst High Intensity Objects (%),[5],0%
same,Population Mitotic Cells (%),[5],20% and 16%
same,Population Normal (%),[5],100%
same,Population Pyknosed Nuclei (%),[5],40% and 18%
same,Population Tubulin-Different-Phenotype (%),[5],58% and 62%
same,Population Apoptotic (%),[6],93% and 97%
same,Population Fragmented Nuclei (%),[6],8% and 14%
same,Population Hoechst High Intensity Objects (%),[6],0% and 1%
same,Population Membrane Permeable-Phenotype (%),[6],100%
same,Population Mitochondria Different-Phenotype (%),[6],100%
same,Population Mitotic Cells (%),[6],6% and 2%
same,Population Normal (%),[6],100% and 98%
same,Population Pyknosed Nuclei (%),[6],66% and 80%
same,Population Tubulin-Different-Phenotype (%),[6],100%
